EC50, IC50 and inhibition data for 20 molecules are collected here from ChEMBL document CHEMBL1782007, “Cytotoxic and NF-κB inhibitory constituents of the stems of Cratoxylum cochinchinense and their semisynthetic analogues” (J Nat Prod, 2011).

The subject of test [1] is HT-29. Put plainly: Cytotoxicity against human HT-29 cells after 3 days by sulforhodamine B assay. The settings on record: HT-29, 72 h, read-out: ED50 (the source's name). It is filed as functional. The procedure, abridged: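 Trypsinized HT-29 cells seeded in 96-well plates and exposed to serial DMSO dilutions, with a DMSO negative control and a paclitaxel positive control. Incubated 3 days at 37 °C, 5% CO2, then fixed, stained with sulforhodamine B, lysed in tris base and read at 515 nm. ED50 from nonlinear regression. Run in triplicate, two independent experiments.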
(In general: In SRB staining, fixed cells bind dye roughly in proportion to their protein.)

Test [2] relates to HT-29. Description: Effect on mitochondrial membrane potential in human HT-29 cells after 2 hrs using JC-1 staining by fluorescence assay. It is filed as functional, cell-based. The settings on record: HT-29, 2 h.
The target in a further test is Transcription factor p65 (Homo sapiens, UniProt Q04206). Put plainly: Inhibition of NFkappa p65 in nuclear extract of human HeLa cells assessed as blockade of NFkappa p65 binding to biotinylated-consesus sequence by ELISA. In kind it is cell-free. For orientation: In an ELISA, binding on a coated surface is turned into a signal by an enzyme label.
Test [3] concerns HT-29. Description: Antitumor activity against human HT-29 cells at 20 mg/kg, ip by in-vivo hallow fiber model. In kind it is functional, organism-based. The arrangement: dose 20 mg/kg.
A further test concerns MCF7. Description: Antitumor activity against human MCF7 cells at 20 mg/kg, ip by in-vivo hallow fiber model. In kind it is functional, organism-based. Also noted: dose 20 mg/kg.
A further test has as its system MDA-MB-435. Put plainly: Antitumor activity against human MDA-MB-435 cells at 20 mg/kg, ip by in-vivo hallow fiber model. In kind it is functional, organism-based. The arrangement: dose 20 mg/kg.

Calls of active or inactive are those of the source. The calls are words filed in the database; no cut-off is given here.

Sequence of Transcription factor p65 (Q04206 whole entry): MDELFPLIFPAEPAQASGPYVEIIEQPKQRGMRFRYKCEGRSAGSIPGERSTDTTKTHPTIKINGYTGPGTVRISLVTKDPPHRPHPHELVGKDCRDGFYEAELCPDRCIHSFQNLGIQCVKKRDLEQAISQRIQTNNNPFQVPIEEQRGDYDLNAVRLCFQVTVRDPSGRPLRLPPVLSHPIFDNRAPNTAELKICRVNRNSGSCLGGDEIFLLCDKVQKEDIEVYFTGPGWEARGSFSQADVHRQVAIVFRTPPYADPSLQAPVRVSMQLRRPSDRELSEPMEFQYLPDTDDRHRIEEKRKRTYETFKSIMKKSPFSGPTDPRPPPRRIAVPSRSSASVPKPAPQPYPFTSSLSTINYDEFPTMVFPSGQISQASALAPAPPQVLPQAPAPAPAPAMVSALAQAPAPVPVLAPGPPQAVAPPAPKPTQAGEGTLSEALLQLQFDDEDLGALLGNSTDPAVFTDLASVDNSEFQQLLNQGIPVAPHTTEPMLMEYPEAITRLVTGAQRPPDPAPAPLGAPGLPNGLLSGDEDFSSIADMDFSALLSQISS

Consider `COc1c(OC(C)=O)cc2oc3cc(OC(C)=O)c(CC=C(C)C)c(O)c3c(=O)c2c1CC=C(C)C`, for which the EC50 with HT-29 [1] turned out to be 1 µM. In addition, the IC50 (commonly the concentration at which inhibition is half-maximal) in the test with HT-29 [2] was 1.8 µM; on Transcription factor p65, > 10 µM. The inhibition entry in the test on HT-29 [3], in the test on MCF7 and in the test with MDA-MB-435 was “inactive” each time.

In the case of `CC(C)=CCc1c(O)cc2oc3cc(O)c(O)c(CC=C(C)C)c3c(=O)c2c1O`, the EC50 in the test on HT-29 [1] was found to be 4 µM. Besides, the IC50 in the test on HT-29 [2] is > 10 µM.

On to `CC(C)=CC[C@]12OC(C)(C)[C@H]3C[C@H](C=C4C(=O)c5c(O)cc(O)cc5O[C@@]431)C2=O` [COCHINCHINOXANTHONE], for which the EC50 with HT-29 [1] is 5.8 µM. Moreover, the IC50 in the test on HT-29 [2] was 3.3 µM; at Transcription factor p65 it was > 10 µM.

Consider `COc1cc2oc3c(C)c(OC)c(CC=C(C)C)c(O)c3c(=O)c2c(CC=C(C)C)c1OC`, for which the EC50 in the test with HT-29 [1] is > 10 µM. The IC50 in the test on HT-29 [2] was 1.4 µM; on Transcription factor p65, > 10 µM.

For `CC(=O)Oc1ccc2oc3c(C/C=C(\C)CCC=C(C)C)c(OC(C)=O)c(CC=C(C)C)c(O)c3c(=O)c2c1`, the EC50 in the test with HT-29 [1] is > 10 µM. For the same molecule, the IC50 on Transcription factor p65 is > 10 µM.

For the molecule `CC(C)=CCc1c(O)c(CC=C(C)C)c2oc3ccc(O)cc3c(=O)c2c1O`, the EC50 with HT-29 [1] was > 10 µM. In addition, at Transcription factor p65, the IC50 was determined as 2.9 µM.

Regarding `COc1c(OC(C)=O)cc2oc3cc(OC(C)=O)c(CC=C(C)C)c(OC(C)=O)c3c(=O)c2c1CC=C(C)C`, the EC50 in the test on HT-29 [1] was found to be 6 µM. For the same molecule, the concentration for half-maximal inhibition (IC50) at Transcription factor p65 was > 10 µM.

In the case of `CC(C)=CCC/C(C)=C/Cc1c(O)c2c(c3c(=O)c4cc(O)ccc4oc13)OC(C)(C)[C@@H](O)C2` [COCHINENSOXANTHONE], the EC50 in the test on HT-29 [1] is > 10 µM.

With `COc1c(O)cc2oc3cc(O)c4c(c3c(=O)c2c1CCC(C)(C)O)OC(C)(C)CC4`, in the test on HT-29 [1], the EC50 is > 10 µM. In the test on HT-29 [2], the IC50 is > 10 µM.

Consider `COc1c(O)cc2oc3cc4c(c(O)c3c(=O)c2c1CCC(C)(C)OC=O)CCC(C)(C)O4`, for which the EC50 with HT-29 [1] was 4.4 µM. Also, in the test on HT-29 [2], the half-maximal inhibitory concentration (IC50) is > 10 µM.

For `CC(C)=CCC/C(C)=C/Cc1c(O)c(CC=C(C)C)c(O)c2c(=O)c3cc(OC(=O)c4ccccc4)ccc3oc12`, the IC50 in the test on HT-29 [2] and on Transcription factor p65 was > 10 µM in each case.

Regarding `COc1c(OC(=O)c2ccccc2)cc2oc3cc(O)c(CC=C(C)C)c(O)c3c(=O)c2c1CC=C(C)C`, the EC50 with HT-29 [1] is 1.9 µM. Moreover, the IC50 in the test with HT-29 [2] and at Transcription factor p65 was > 10 µM throughout.

In the case of `COc1c(O)cc2oc3cc(OC(C)=O)c(CC=C(C)C)c(O)c3c(=O)c2c1CC=C(C)C`, in the test with HT-29 [1], the EC50 is 8.8 µM. Besides, on Transcription factor p65, the IC50 is > 10 µM.

Turning to `CC(C)=CCC/C(C)=C/Cc1c(O)c(CC=C(C)C)c(O)c2c(=O)c3cc(O)ccc3oc12` [COCHINCHINONE A], the EC50 in the test on HT-29 [1] is > 10 µM. For the same molecule, the IC50 in the test with HT-29 [2] and on Transcription factor p65 was > 10 µM each time.

`COc1ccc2oc3c(C/C=C(\C)CCC=C(C)C)c(OC)c(CC=C(C)C)c(O)c3c(=O)c2c1`: in the test with HT-29 [1], the EC50 was > 10 µM. At Transcription factor p65, the IC50 was > 10 µM.

Turning to `COc1cc2oc3cc(OC)c(OC)c(CC=C(C)C)c3c(=O)c2c(O)c1CC=C(C)C`, in the test on HT-29 [1], the EC50 is > 10 µM. The values for the concentration for half-maximal inhibition (IC50) in the test with HT-29 [2] and on Transcription factor p65 were 0.9 µM and > 10 µM, respectively.

In the case of `COc1c(O)cc2oc3cc4c(c(O)c3c(=O)c2c1CCC(C)(C)O)CCC(C)(C)O4`, the EC50 in the test on HT-29 [1] was 4.4 µM. Besides, the IC50 in the test with HT-29 [2] was > 10 µM.

`CC(=O)O[C@H]1C(=O)[C@@]2(C)[C@H]([C@H](OC(=O)c3ccccc3)[C@]3(O)C[C@H](OC(=O)[C@H](O)[C@@H](NC(=O)c4ccccc4)c4ccccc4)C(C)=C1C3(C)C)[C@]1(OC(C)=O)CO[C@@H]1C[C@@H]2O` [PACLITAXEL]: the EC50 in the test with HT-29 [1] came out at 0.0001 µM.

For `COc1ccc2oc3c(C/C=C(\C)CCC=C(C)C)c(O)c(CC=C(C)C)c(O)c3c(=O)c2c1`, the IC50 in the test with HT-29 [2] and on Transcription factor p65 was > 10 µM throughout.

Consider `COc1c(O)cc2oc3cc(O)c(CC=C(C)C)c(O)c3c(=O)c2c1CC=C(C)C` [MANGOSTIN], for which, in the test with HT-29 [1], the EC50 stood at 4.1 µM. Besides, the IC50 is 0.2 µM with HT-29 [2] and > 10 µM at Transcription factor p65.
